Legend:
Experiment in all cases: activity assay, unused NAD+ converted to a fluorescent compound
Type in all cases: biochemical
PARP3 = target: T1, PARP3 (Homo sapiens, UniProt Q9Y6F1)
T1 sequence (Q9Y6F1 1-533): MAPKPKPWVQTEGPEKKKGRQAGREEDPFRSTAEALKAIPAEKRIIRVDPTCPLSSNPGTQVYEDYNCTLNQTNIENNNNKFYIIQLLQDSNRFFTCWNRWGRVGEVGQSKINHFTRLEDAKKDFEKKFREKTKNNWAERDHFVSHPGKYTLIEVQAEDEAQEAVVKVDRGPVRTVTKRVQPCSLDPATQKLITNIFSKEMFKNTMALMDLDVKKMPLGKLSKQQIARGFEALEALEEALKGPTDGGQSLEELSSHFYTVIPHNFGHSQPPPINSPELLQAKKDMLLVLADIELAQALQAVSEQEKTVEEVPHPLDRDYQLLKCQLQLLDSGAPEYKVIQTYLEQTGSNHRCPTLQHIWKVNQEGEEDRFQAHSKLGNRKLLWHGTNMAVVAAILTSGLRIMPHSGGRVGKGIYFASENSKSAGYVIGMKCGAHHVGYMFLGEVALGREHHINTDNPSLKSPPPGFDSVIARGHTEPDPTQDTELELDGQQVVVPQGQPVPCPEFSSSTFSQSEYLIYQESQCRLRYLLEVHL
How it was run: (§1)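 PARP3 or PARP4 was expressed as an N-terminal His-tag construct in E. coli Rosetta2 (DE3) in autoinduction TB medium, overnight at 18 °C. It was purified by Ni-affinity followed by size-exclusion chromatography. Activity was read by converting residual NAD+ to a fluorescent product. Inhibitor was tested as half-log dilutions, with reactions in quadruplicate. IC50 was fitted with a four-variable sigmoidal dose–response curve.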

PARP12 = target: T2, PARP12 (Homo sapiens, UniProt Q9H0J9)
T2 sequence (Q9H0J9 489-684 limits assumed): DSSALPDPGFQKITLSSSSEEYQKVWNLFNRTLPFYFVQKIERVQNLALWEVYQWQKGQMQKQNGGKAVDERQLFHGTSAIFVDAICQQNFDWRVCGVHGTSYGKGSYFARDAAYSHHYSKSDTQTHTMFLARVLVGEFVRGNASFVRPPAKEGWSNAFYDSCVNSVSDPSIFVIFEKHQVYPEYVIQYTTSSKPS
How it was run: (§2)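 Human PARP12 or PARP16 carrying an N-terminal His tag was expressed in E. coli Rosetta2 (DE3) in autoinduction TB medium, overnight at 18 °C. It was purified by Ni-affinity and size-exclusion chromatography, then the His tag was cleaved with TEV protease. Unused NAD+ was converted to a fluorescent compound. Test compound was given in half-log dilutions, in quadruplicate. IC50 came from a four-variable sigmoidal dose–response fit.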

PARP16 = target: T3, PARP16 (Homo sapiens, UniProt Q8N5Y8)
T3 sequence (Q8N5Y8 5-279 limits assumed): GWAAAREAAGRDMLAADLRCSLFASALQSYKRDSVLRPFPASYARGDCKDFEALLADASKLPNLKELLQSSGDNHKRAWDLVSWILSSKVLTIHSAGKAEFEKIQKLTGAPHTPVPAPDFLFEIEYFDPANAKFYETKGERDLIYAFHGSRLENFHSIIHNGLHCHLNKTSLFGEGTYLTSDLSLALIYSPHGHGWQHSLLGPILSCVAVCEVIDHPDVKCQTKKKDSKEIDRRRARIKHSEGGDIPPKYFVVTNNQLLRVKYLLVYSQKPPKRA
How it was run: as §2

PARP4 = target: T4, PARP4 (Homo sapiens, UniProt Q9UKK3)
T4 sequence (Q9UKK3 242-573 limits assumed): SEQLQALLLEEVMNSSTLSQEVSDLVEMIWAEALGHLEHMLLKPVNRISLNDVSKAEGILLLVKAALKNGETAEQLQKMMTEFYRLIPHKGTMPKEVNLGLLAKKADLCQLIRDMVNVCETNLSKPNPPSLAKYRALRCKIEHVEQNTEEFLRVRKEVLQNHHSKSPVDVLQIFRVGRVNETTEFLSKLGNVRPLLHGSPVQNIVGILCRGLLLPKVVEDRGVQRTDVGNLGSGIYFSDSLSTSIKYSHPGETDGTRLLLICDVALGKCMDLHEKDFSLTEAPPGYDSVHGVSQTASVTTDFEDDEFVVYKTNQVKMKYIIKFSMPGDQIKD
How it was run: as §1

What does the source list for `N#Cc1ccc(Oc2ccc(C(N)=O)cc2)cc1` [compound 10, 4‐(4‐cyanophenoxy)benzamide]?
IC50 (PARP3): > 100 µM; IC50 (PARP12): > 10 µM; IC50 (PARP16): > 10 µM; IC50 (PARP4): > 100 µM

How did the IC50 (PARP3) turn out when `NC(=O)c1ccc(Oc2cccc(C(N)=O)c2)cc1` [compound 20, 3‐(4‐carbamoylphenoxy)benzamide] was run?
Its IC50 is over 100 µM.

What about the IC50 (PARP12) of the same compound?
The IC50 was over 10 µM.

What about the IC50 (PARP16) of the same compound?
The IC50 was over 10 µM.

And the IC50 (PARP4)?
The IC50 was 7 µM.

Source: article PMC8485830 (ChemistryOpen, 2021)
